# In ChEMBL document CHEMBL1153722, “Design, synthesis, and characterization of peptide-based rab geranylgeranyl transferase inhibitors” (J Med Chem, 2009):
# Where “and” joins values, the source holds several entries; their conditions need not be identical. Equal entries are not always repeated. Square brackets hold non-standard residues; d marks the D form. Peptide text beside a SMILES is read from it. * marks the point of attachment. Hydrocinnamoyl = O=C(CCc1ccccc1)*; Palmitoyl = CCCCCCCCCCCCCCCC(=O)*; Undecanoyl = CCCCCCCCCCC(=O)*; pGlu = O=C1CC[C@@H](C(=O)O)N1; Lauroyl = CCCCCCCCCCCC(=O)*; Nicotinoyl = O=C(c1cccnc1)*; Ac6c = NC1(C(=O)O)CCCCC1; Morpholide = C1CN(*)CCO1; NHOH = ON*
# Species on record: Rattus norvegicus
# Experiment: Inhibition of rat recombinant Rab geranylgeranyltransferase at 100 uM in presence of canine Rab7 and rat REP1 NBD-FPP based continuous fluorimetric assay
# In short: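 Continuous fluorometric assay in 96/384-well format: 3 μM Rab7, 3 μM REP1, 9 μM NBD-FPP and 400 nM RabGGTase, with or without inhibitor. […] IC50 was calculated from three independent measurements.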
row,inhibition,SMILES
1,89%,O=C(/C=C/c1ccc(F)cc1)N[C@@H](CO)C(=O)N[C@@H](Cc1ccccc1)C(=O)N[C@@H](CO)C(=O)Nc1ccc(F)c(Cl)c1
2,81%,CCCCCCCCCCC(=O)N[C@@H](Cc1c[nH]cn1)C(=O)N[C@@H](Cc1c[nH]cn1)C(=O)N[C@@H](CO)C(N)=O (Undecanoyl-His-His-Ser-NH2)
3,95%,CC(C)C[C@H](NC(=O)[C@@H]1CCC(=O)N1)C(=O)N[C@@H](CCCCN)C(=O)NC1(C(N)=O)CCCCC1 ([pGlu]LK[Ac6c]-NH2)
4,89%,CCCCCCCCCCCC(=O)N[C@@H](Cc1c[nH]cn1)C(=O)N[C@@H](Cc1ccccc1)C(=O)N[C@@H](Cc1ccc(O)cc1)C(=O)NO (Lauroyl-His-Phe-Tyr-{NHOH})
5,119%,CC[C@H](C)[C@H](NC(=O)[C@H](Cc1ccccc1)NC(=O)c1cccnc1)C(=O)N[C@@H](CCCNC(=N)N)C(=O)O (Nicotinoyl-Phe-Ile-Arg-OH)
6,94%,O=C(CCc1ccccc1)N[C@@H](CO)C(=O)N[C@@H](Cc1ccccc1)C(=O)N[C@@H](CO)C(=O)N1CCOCC1 (Hydrocinnamoyl-Ser-Phe-Ser-Morpholide)
7,108%,O=C(CNC(=O)[C@H](Cc1ccc(O)cc1)NC(=O)c1ccc(F)cc1)N[C@@H](Cc1ccc(O)cc1)C(=O)N1CCOCC1
8,70%,CCCCCCCCCCCOC(=O)[C@H](CO)NC(=O)CNC(=O)[C@H](CO)NC(=O)/C=C/c1ccc(F)cc1
9,83%,CC(C)C[C@H](NC(=O)[C@H](COC(C)(C)C)NC(=O)[C@H](Cc1ccccc1)NC(=O)/C=C/c1ccc(F)cc1)C(N)=O
10,76%,CCCCOC(=O)[C@H](Cc1ccc(O)cc1)NC(=O)CNC(=O)[C@H](Cc1ccc(O)cc1)NC(=O)c1ccc(F)cc1
11,55%,O=C(CNC(=O)[C@H](Cc1ccc(O)cc1)NC(=O)c1ccc(F)cc1)N[C@@H](Cc1ccc(O)cc1)C(=O)OCCCl
12,53%,CC(C)C[C@H](NC(=O)[C@H](CO)NC(=O)[C@H](Cc1ccccc1)NC(=O)c1ccc(-c2ccccc2)cc1)C(=O)OCCCl
13,71%,CC(C)C[C@H](NC(=O)[C@H](CO)NC(=O)[C@H](Cc1ccccc1)NC(=O)/C=C/c1ccc(F)cc1)C(=O)O
14,36%,CCCCCCCCCCCCCC(=O)OC[C@H](NC(=O)[C@@H]1CCCN1C(=O)[C@H](CCC(N)=O)NC(=O)c1coc(-c2ccccc2)n1)C(=O)O
15,89%,CC[C@H](C)[C@H](NC(=O)c1ccc(-c2ccccc2)cc1)C(=O)N[C@@H](C(=O)N[C@@H](CCC(N)=O)C(N)=O)C(C)C
16,104%,CC(C)CCNC(=O)[C@H](Cc1ccccc1)NC(=O)[C@H](CC(C)C)NC(=O)[C@@H]1CCCN1C(=O)/C=C/c1ccccc1
17,80%,CON(C)C(=O)[C@H](Cc1ccc(O)cc1)NC(=O)CNC(=O)[C@H](Cc1ccc(O)cc1)NC(=O)CCc1ccc(F)cc1
18,77%,O=C(CNC(=O)c1coc(-c2ccccc2)n1)N[C@@H](Cc1cn(C(c2ccccc2)(c2ccccc2)c2ccccc2)cn1)C(=O)N[C@@H](Cc1ccccc1)C(=O)O
19,69%,COC(=O)[C@H](CC(C)C)NC(=O)[C@H](CO)NC(=O)[C@H](Cc1ccccc1)NC(=O)CCc1ccccc1
20,70%,O=C(N[C@@H](Cc1ccc(O)cc1)C(=O)N[C@@H](Cc1ccc(O)cc1)C(=O)N[C@@H](Cc1ccc(O)cc1)C(=O)NCc1ccccc1)c1ccc(F)cc1F

row,inhibition,SMILES
1,75%,C[C@@H](O)[C@H](NC(=O)/C=C/c1ccccc1)C(=O)N[C@@H](Cc1ccccc1)C(=O)N[C@@H](CCC(N)=O)C(=O)NC1CCCCC1
2,70%,CCCCCCCCCCC(=O)N[C@@H](Cc1c[nH]cn1)C(=O)N[C@@H](Cc1c[nH]cn1)C(=O)N[C@@H](Cc1ccc(O)cc1)C(=O)Nc1ccccn1
3,5%,C[C@H](NC(=O)CCc1ccccc1)C(=O)N[C@@H](Cc1ccccc1)C(=O)N[C@@H](CCC(N)=O)C(=O)NNc1ccccc1
4,67%,CCCCCCCCCCCCCC(=O)OC[C@H](NC(=O)[C@H](Cc1ccccc1)NC(=O)[C@H](CCCCNC(=O)c1csc(-c2cccnc2)n1)NC(=O)c1csc(-c2cccnc2)n1)C(=O)O
5,89%,NC(=O)CC[C@H](NC(=O)[C@H](Cc1ccccc1)NC(=O)CNC(=O)CCc1ccccc1)C(=O)N1CCOCC1 (Hydrocinnamoyl-Gly-Phe-Gln-Morpholide)
6,106%,O=C(N[C@@H](Cc1ccc(O)cc1)C(=O)N[C@@H](Cc1ccc(O)cc1)C(=O)N[C@@H](Cc1ccc(O)cc1)C(=O)O)c1ccc(F)cc1F
7,92%,O=C(/C=C/c1ccc(F)cc1)N[C@@H](CO)C(=O)N[C@@H](Cc1ccccc1)C(=O)N[C@@H](CO)C(=O)Nc1ccc(F)cc1F
8,99%,O=C(CCc1ccc(F)cc1)N[C@@H](Cc1ccc(O)cc1)C(=O)NCC(=O)N[C@@H](Cc1ccc(O)cc1)C(=O)Nc1ccccc1
9,84%,CCCCCCCCCCC(=O)N[C@@H](Cc1ccc(O)cc1)C(=O)N[C@@H](Cc1c[nH]cn1)C(=O)N[C@@H](Cc1c[nH]cn1)C(=O)NO (Undecanoyl-Tyr-His-His-{NHOH})
10,92%,CC[C@H](C)[C@H](NC(=O)CCc1ccc(F)cc1)C(=O)N[C@@H](C)C(=O)N[C@@H](CCC(N)=O)C(=O)Nc1cccc(Br)n1
11,102%,CON(C)C(=O)[C@H](CCC(N)=O)NC(=O)[C@H](Cc1ccccc1)NC(=O)[C@@H](NC(=O)C(Br)C(Br)c1ccccc1)[C@@H](C)O (stereo not given in full)
12,87%,C=CCCCCCCCCCOC(=O)[C@H](CO)NC(=O)[C@H](Cc1ccccc1)NC(=O)[C@H](CO)NC(=O)/C=C/c1ccc(F)cc1
13,49%,CCCCCCCCCCCCCCCC(=O)N[C@@H](Cc1ccc(O)cc1)C(=O)N[C@@H](Cc1ccc(O)cc1)C(=O)N[C@@H](Cc1ccc(O)cc1)C(=O)OC (Palmitoyl-Tyr-Tyr-Tyr-OMe)
14,79%,CCCCCCCCCCC(=O)N[C@@H](Cc1ccc(O)cc1)C(=O)N[C@@H](Cc1c[nH]cn1)C(=O)N[C@@H](Cc1c[nH]cn1)C(N)=O (Undecanoyl-Tyr-His-His-NH2)
15,111%,C[C@@H](NC(=O)CCc1ccccc1)C(=O)N[C@@H](Cc1ccccc1)C(=O)N[C@@H](CCC(N)=O)C(=O)O
16,76%,CCCCCCCCCCC(=O)N[C@@H](Cc1c[nH]cn1)C(=O)N[C@@H](Cc1ccccc1)C(=O)N[C@@H](Cc1ccc(O)cc1)C(=O)NOC(C)(C)C
17,77%,C[C@H](NC(=O)[C@@H](NC(=O)c1ccc(-c2ccccc2)cc1)[C@@H](C)O)C(=O)N[C@@H](CCC(N)=O)C(=O)Nc1cccc(Br)n1
18,92%,CC(C)CCNC(=O)[C@H](Cc1ccccc1)NC(=O)[C@H](Cc1ccccc1)NC(=O)[C@H](CC(C)C)NC(=O)/C=C/c1ccccc1
19,89%,CCCCCCCCCCCCCC(=O)N[C@@H](Cc1ccc(O)cc1)C(=O)N[C@@H](Cc1ccc(O)cc1)C(=O)N[C@@H](Cc1ccc(O)cc1)C(=O)N(C)OC
20,99%,CC[C@H](C)[C@H](NC(=O)c1ccc(-c2ccccc2)cc1)C(=O)N[C@@H](C(=O)N[C@@H](CCC(N)=O)C(=O)NNC(=O)OC)C(C)C

row,inhibition,SMILES
1,102% and 98%,CC(C)C[C@H](NC(=O)[C@@H]1CCC(=O)N1)C(=O)N[C@@H](CCCCN)C(=O)NC1(C(=O)O)CCCCC1 ([pGlu]LK[Ac6c]-OH)
2,106%,C=CCOC(=O)[C@H](Cc1c[nH]cn1)NC(=O)[C@H](Cc1ccccc1)NC(=O)CNC(=O)C1COC(c2ccccc2)=N1 (stereo not given in full)
3,79%,COC(=O)[C@H](Cc1ccccc1)NC(=O)[C@H](CC(C)C)NC(=O)[C@@H]1CCCN1C(=O)/C=C/c1ccccc1
4,34%,CN(C(=O)[C@@H](Cc1c[nH]cn1)NC(=O)OCc1ccccc1)[C@@H](Cc1ccc(O)cc1)C(=O)N[C@@H](Cc1ccccc1)C(=O)O
5,75%,CC(C)(C)Oc1ccc(C[C@H](NC(=O)CNC(=O)[C@H](Cc2ccc(OC(C)(C)C)cc2)NC(=O)c2coc(-c3ccccc3)n2)C(=O)O)cc1
6,75%,C=CCCCOC(=O)[C@H](CCC(N)=O)NC(=O)[C@H](Cc1ccccc1)NC(=O)[C@H](C)NC(=O)CCc1ccccc1
7,75%,CC(C)C[C@H](NC(=O)/C=C/c1ccccc1)C(=O)N[C@@H](Cc1ccccc1)C(=O)N[C@@H](Cc1ccccc1)C(=O)O
8,114%,CCCCCCCCCCCCCCCC(=O)N[C@@H](Cc1ccc(O)cc1)C(=O)N[C@@H](Cc1ccc(O)cc1)C(=O)N[C@@H](Cc1ccc(O)cc1)C(=O)OCCCl
9,99%,O=C(/C=C/c1ccc(F)cc1)N[C@@H](CO)C(=O)N[C@@H](Cc1ccccc1)C(=O)N[C@@H](CO)C(=O)O
10,47%,CCCCCCCCCCC(=O)N[C@@H](Cc1c[nH]cn1)C(=O)N[C@@H](Cc1c[nH]cn1)C(=O)N[C@@H](CO)C(=O)N(C)CCc1ccccn1
11,94%,NC(=O)CC[C@H](NC(=O)[C@H](Cc1ccccc1)NC(=O)CNC(=O)CCc1ccccc1)C(=O)O (Hydrocinnamoyl-Gly-Phe-Gln-OH)
12,84%,O=C(CNC(=O)c1coc(-c2ccccc2)n1)N[C@@H](Cc1c[nH]cn1)C(=O)N[C@@H](Cc1ccccc1)C(=O)O
13,32%,CC(C)(C)Oc1ccc(C[C@H](NC(=O)c2coc(-c3ccccc3)n2)C(=O)NCC(=O)N[C@@H](Cc2c[nH]c3ccccc23)C(=O)O)cc1
14,96%,CC(C)C[C@H](NC(=O)[C@H](COC(C)(C)C)NC(=O)[C@H](Cc1ccccc1)NC(=O)CCc1ccccc1)C(N)=O
15,92%,CCCCCCCCCCCCCCCC(=O)N[C@@H](Cc1ccc(O)cc1)C(=O)N[C@@H](Cc1ccc(O)cc1)C(=O)N[C@@H](Cc1ccc(O)cc1)C(=O)NCc1ccc(F)cc1F
16,89%,O=C(CCc1ccc(F)cc1)N[C@@H](Cc1ccc(O)cc1)C(=O)NCC(=O)N[C@@H](Cc1ccc(O)cc1)C(=O)Nc1ccc(F)cc1F
17,99%,CCCCCCCCCCCOc1ccc(C(=O)N[C@@H](Cc2ccc(O)cc2)C(=O)N[C@@H](Cc2ccc(O)cc2)C(=O)N[C@@H](Cc2ccc(O)cc2)C(=O)NCc2ccc(F)cc2F)cc1
18,106%,O=C(CNC(=O)[C@H](Cc1ccccc1)NC(=O)c1coc(-c2ccccc2)n1)N[C@@H](CO)C(=O)O
19,103%,CCCCCCCCCCCOc1ccc(C(=O)N[C@@H](Cc2ccc(O)cc2)C(=O)N[C@@H](Cc2ccc(O)cc2)C(=O)N[C@@H](Cc2ccc(O)cc2)C(N)=O)cc1

row,SMILES,inhibition
1,NCCCCNC(=O)[C@H](Cc1ccc(O)cc1)NC(=O)CNC(=O)[C@H](Cc1ccc(O)cc1)NC(=O)c1ccc(F)cc1,88%
